Test results from ChEMBL document CHEMBL2010792, “Novel glycolipid TLR2 ligands of the type Pam2Cys-α-Gal: synthesis and biological properties” (Eur J Med Chem, 2012).
Active and inactive are the calls of the source. The rule behind the calls is not given here.

Columns and labels:
Mus musculus [1] = organism: Mus musculus; assay: Immunostimulatory activity in BALB/c mouse splenocytes assessed as induction of TNFalpha secretion after 30 hrs by double-sandwich ELISA; assay type: functional; settings: Splenocyte
Procedure, shortened: (§1)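 BALB/c splenocytes (2×10^5/well) were exposed to increasing agonist doses in supplemented RPMI 1640. Supernatants were collected at 30 h, stored at −20 °C, and assayed by double-sandwich ELISA. Values are pg/mL, mean of duplicates; detection limit 15 pg/mL for both IL-6 and TNF-α.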

NKT [2] = assay: Immunostimulatory activity in activated NKT cells assessed as induction of IL-4 production; assay type: functional, cell-based
[3] = target: Toll-like receptor 2 (Homo sapiens) (UniProt O60603); assay: Agonist activity at TLR2 in human HEK-Blue-2 cells; assay type: functional, cell-based
Chain of Toll-like receptor 2 (Homo sapiens) (O60603 whole entry): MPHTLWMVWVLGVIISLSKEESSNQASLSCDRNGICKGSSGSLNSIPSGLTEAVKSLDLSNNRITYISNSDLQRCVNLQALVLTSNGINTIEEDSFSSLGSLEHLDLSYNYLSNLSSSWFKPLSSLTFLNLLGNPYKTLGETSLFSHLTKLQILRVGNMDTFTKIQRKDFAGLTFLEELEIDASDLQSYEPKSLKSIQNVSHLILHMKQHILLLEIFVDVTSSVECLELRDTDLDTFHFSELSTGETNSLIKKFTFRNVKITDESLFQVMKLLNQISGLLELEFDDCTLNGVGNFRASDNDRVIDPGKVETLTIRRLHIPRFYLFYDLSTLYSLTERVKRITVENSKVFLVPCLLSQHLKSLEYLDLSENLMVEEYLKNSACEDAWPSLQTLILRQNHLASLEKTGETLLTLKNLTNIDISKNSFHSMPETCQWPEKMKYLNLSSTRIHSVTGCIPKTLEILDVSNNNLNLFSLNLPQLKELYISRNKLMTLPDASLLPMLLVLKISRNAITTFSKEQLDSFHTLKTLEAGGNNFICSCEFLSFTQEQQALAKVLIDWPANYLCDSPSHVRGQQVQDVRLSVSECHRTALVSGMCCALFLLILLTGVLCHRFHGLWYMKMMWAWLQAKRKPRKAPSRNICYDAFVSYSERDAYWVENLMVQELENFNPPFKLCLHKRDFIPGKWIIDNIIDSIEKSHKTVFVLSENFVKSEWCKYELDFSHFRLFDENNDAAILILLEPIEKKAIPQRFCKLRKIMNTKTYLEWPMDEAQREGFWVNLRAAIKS

[4] = target: Toll-like receptor 2 (Homo sapiens) (UniProt O60603); assay: Agonist activity at TLR2 in human THP1-Blue-CD14 cells transfected with pSEAP-NF-kappaB assessed as secreted embryonic alkaline phosphatase activity treated with PC/PG/Chol liposomes formulation after 19 hrs by quanti-blue colorimetric assay; assay type: functional, cell-based; settings: THP-1
Procedure, shortened: (§2)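 THP1-Blue-CD14 cells were grown in RPMI 1640 with glucose (4.5 mg/mL) and 10% endotoxin-free FBS at 37 °C, 5% CO2. They were plated at 1.5×10^6 cells/mL and exposed to compounds formulated in PC/PG/Chol liposomes for 19 h at 37 °C. Supernatant was then mixed with Quanti-Blue reagent for 2 h at 37 °C and OD read at 595 nm. Controls were LPS (positive) and blank PC/PG/cholesterol (80/20/50) liposomes (negative); triplicates.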

Mus musculus [5] = organism: Mus musculus; assay: Immunostimulatory activity in BALB/c mouse B cells assessed as induction of cell proliferation after 3 days by [3H]-thymidine incorporation assay; assay type: functional
Procedure, shortened: (§3)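 B cells were purified from female BALB/c spleens by negative selection (anti-CD11b, GR1, CD4 and CD8 mAbs plus magnetic beads; >90% B cells) and seeded at 1×10^5/well. Culture was in RPMI 1640 with 10% FCS, gentamicin, 10 mM HEPES and 0.05 mM 2-mercaptoethanol, across increasing agonist doses. [3H]-thymidine was added at 48 h and cells harvested 18 h later. Stimulation index = mean cpm stimulated / unstimulated; triplicates.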

[6] = target: Toll-like receptor 2 (Homo sapiens) (UniProt O60603); assay: Agonist activity at TLR2 in human THP1-Blue-CD14 cells transfected with pSEAP-NF-kappaB assessed as secreted embryonic alkaline phosphatase activity treated with PBS containing 2% DMSO formulation after 19 hrs by quanti-blue colorimetric assay; assay type: functional, cell-based; settings: THP-1
[7] = Induction of dendritic cell maturation in mouse D1 cells assessed as upregulation of CD40, CD54, CD80 and CD86 expression at 2.5 ug/ml after 48 hrs by flow cytometry in presence of polymyxin B; assay type: functional, cell-based
Procedure, shortened: (§4)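 D1 cells were kept in IMDM with 10% heat-decomplemented FCS, penicillin (100 IU/mL), 2 mM L-glutamine and GM-CSF (20 ng/mL). They were seeded at 2×10^5 cells/mL for 48 h, then given fresh medium with compound (DMSO/PBS 2/98) plus polymyxin B, except LPS wells, for 48 h. Cells were harvested in PBS with 2 mM EDTA, stained 20 min at 4 °C and analysed by flow cytometry.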

NKT [8] = assay: Immunostimulatory activity in activated NKT cells assessed as induction of cell proliferation in presence of mAb directed CD1d molecules; assay type: functional, cell-based
Mus musculus [9] = organism: Mus musculus; assay: Immunostimulatory activity in BALB/c mouse splenocytes assessed as induction of IL-6 secretion after 30 hrs by double-sandwich ELISA; assay type: functional; settings: Splenocyte; procedure, shortened: as §1
[10] = target: Toll-like receptor 2 (Homo sapiens) (UniProt O60603); assay: Agonist activity at TLR2 in human THP1-Blue-CD14 cells transfected with pSEAP-NF-kappaB assessed as secreted embryonic alkaline phosphatase activity treated with PC/PG/Chol liposomes formulation at 0.1 uM after 19 hrs by quanti-blue colorimetric assay in presence of anti-mTLR2 antibody; assay type: functional, cell-based; settings: THP-1
Procedure, shortened: (§5)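 TLR2 in THP1-Blue-CD14 cells was neutralised with an anti-mTLR2 monoclonal antibody (100 ng/well) for 10 min before liposome-formulated agonist was added. Cells were incubated 19 h at 37 °C, and SEAP in supernatant was read by Quanti-Blue colorimetry (2 h, 37 °C, OD 595 nm). Activity was compared with cells lacking antibody; triplicates.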

Mus musculus [11] = organism: Mus musculus; assay: Immunostimulatory activity in BALB/c mouse splenocytes assessed as induction of cell proliferation up to 1000 ng/ml after 3 days by [3H]-thymidine incorporation assay; assay type: functional; settings: Splenocyte
Procedure, shortened: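 Spleen cells from female BALB/c mice (2×10^5/well) were cultured with agonist at 0–1000 ng/mL in RPMI 1640 containing 10% FCS, gentamicin, 10 mM HEPES and 0.05 mM 2-mercaptoethanol. [3H]-thymidine was added after 48 h, with harvest 18 h later. Result is a stimulation index (mean cpm stimulated / unstimulated) from triplicate wells.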

NKT [12] = assay: Immunostimulatory activity in activated NKT cells assessed as induction of IFNgamma production; assay type: functional, cell-based
[13] = target: Toll-like receptor 2 (Homo sapiens) (UniProt O60603); assay: Agonist activity at TLR2 in human THP1-Blue-CD14 cells transfected with pSEAP-NF-kappaB assessed as secreted embryonic alkaline phosphatase activity treated with PC/PG/Chol liposomes formulation at 10 uM after 19 hrs by quanti-blue colorimetric assay in presence of anti-mTLR2 antibody; assay type: functional, cell-based; settings: THP-1; procedure, shortened: as §5
Mus musculus [14] = organism: Mus musculus; assay: Immunostimulatory activity in BALB/c mouse B cells assessed as induction of cell proliferation at 0.001 ug/ml after 3 days by [3H]-thymidine incorporation assay relative to Pam3CAG; assay type: functional; procedure, shortened: as §3
[15] = target: Toll-like receptor 2 (Homo sapiens) (UniProt O60603); assay: Agonist activity at TLR2 in human THP1-Blue-CD14 cells transfected with pSEAP-NF-kappaB assessed as secreted embryonic alkaline phosphatase activity after 19 hrs by quanti-blue colorimetric assay relative to 0.1 uM of Pam2CAG; assay type: functional, cell-based; settings: THP-1; procedure, shortened: as §2
[16] = Induction of dendritic cell maturation in mouse D1 cells assessed as upregulation of CD40, CD54, CD80 and CD86 expression at 2.5 ug/ml after 48 hrs by flow cytometry relative to Pam3CAG; assay type: functional, cell-based; procedure, shortened: as §4
[17] = Induction of dendritic cell maturation in mouse D1 cells assessed as upregulation of CD40, CD54, CD80 and CD86 expression at 2.5 ug/ml after 48 hrs by flow cytometry relative to Pam2CAG; assay type: functional, cell-based; procedure, shortened: as §4
Mus musculus [18] = organism: Mus musculus; assay: Immunostimulatory activity in BALB/c mouse B cells assessed as induction of cell proliferation at 0.001 ug/ml after 3 days by [3H]-thymidine incorporation assay relative to Pam2CAG; assay type: functional; procedure, shortened: as §3
[19] = target: Toll-like receptor 2 (Homo sapiens) (UniProt O60603); assay: Agonist activity at TLR2 in human THP1-Blue-CD14 cells transfected with pSEAP-NF-kappaB assessed as secreted embryonic alkaline phosphatase activity after 19 hrs by quanti-blue colorimetric assay relative to 10 uM of Pam3CAG; assay type: functional, cell-based; settings: THP-1; procedure, shortened: as §2

| Activity [3] | Activity [4] | Activity [6] | Activity [10] | Activity [13] | Activity [15] | fold change (FC) [19] | SMILES | Activity (Mus musculus [1]) | Activity (NKT [2]) | Activity (Mus musculus [5]) | Activity [7] | Activity (NKT [8]) | Activity (Mus musculus [9]) | Activity (Mus musculus [11]) | Activity (NKT [12]) | Activity (Mus musculus [14]) | Activity [16] | Activity [17] | Activity (Mus musculus [18]) |
| --- | --- | --- | --- | --- | --- | --- | --- | --- | --- | --- | --- | --- | --- | --- | --- | --- | --- | --- | --- |
| Active | Active | Active | Active |  |  |  | CCCCCCCCCCCCCCCC(=O)OC[C@H](CSC[C@H](N)C(=O)N[C@@H](C)C(=O)NCC(=O)O)OC(=O)CCCCCCCCCCCCCCC | Dose-dependent effect | inactive | Dose-dependent effect | Active | Active | Dose-dependent effect | Active | inactive |  |  |  |  |
| Active | Active | Active |  | inactive |  |  | CCCCCCCCCCCCCCCC(=O)N[C@@H](CSC[C@@H](COC(=O)CCCCCCCCCCCCCCC)OC(=O)CCCCCCCCCCCCCCC)C(=O)N[C@@H](C)C(=O)NCC(=O)O | Dose-dependent effect | inactive | Dose-dependent effect | Active | Active | Dose-dependent effect | Active | inactive |  |  |  |  |
| Active | Active | Active | Active |  | Active | 100 | CCCCCCCCCCCCCCCC(=O)OC[C@H](CSC[C@H](N)C(=O)NCCO[C@H]1O[C@@H]([C@H](O)CO)[C@H](O)[C@H]1O)OC(=O)CCCCCCCCCCCCCCC | Dose-dependent effect | inactive | Dose-dependent effect | Active | Active | Dose-dependent effect | Active | inactive | Active | Active | Active | Active |
| Active | Active | Active | Active |  | Active | 100 | CCCCCCCCCCCCCCCC(=O)OC[C@H](CSC[C@H](N)C(=O)NCCO[C@H]1O[C@H](CO)[C@H](O)[C@H](O)[C@H]1O)OC(=O)CCCCCCCCCCCCCCC | Dose-dependent effect | inactive | Dose-dependent effect | Active | Active | Dose-dependent effect | Active | inactive | Active | Active | Active | Active |
